This passage reports IC50, inhibition and Activity results from ChEMBL document CHEMBL2046296, “Synthesis and antidepressant activity of arylalkanol-piperidine derivatives as triple reuptake inhibitors” (Eur J Med Chem, 2012).

Data set [1] addresses T1, Sodium-dependent noradrenaline transporter (Homo sapiens, UniProt P23975). The experiment in a line: Inhibition of [3H]noradrenaline uptake at human NET expressed in HEK293 cells after 10 mins by scintillation counting.
Data set [2] concerns the target T2, Sodium-dependent serotonin transporter (Homo sapiens, UniProt P31645). The experiment in a line: Inhibition of [3H]serotonin uptake at human SERT expressed in HEK293 cells after 10 min by scintillation counting.
Target sequence in this assay (P31645 whole entry): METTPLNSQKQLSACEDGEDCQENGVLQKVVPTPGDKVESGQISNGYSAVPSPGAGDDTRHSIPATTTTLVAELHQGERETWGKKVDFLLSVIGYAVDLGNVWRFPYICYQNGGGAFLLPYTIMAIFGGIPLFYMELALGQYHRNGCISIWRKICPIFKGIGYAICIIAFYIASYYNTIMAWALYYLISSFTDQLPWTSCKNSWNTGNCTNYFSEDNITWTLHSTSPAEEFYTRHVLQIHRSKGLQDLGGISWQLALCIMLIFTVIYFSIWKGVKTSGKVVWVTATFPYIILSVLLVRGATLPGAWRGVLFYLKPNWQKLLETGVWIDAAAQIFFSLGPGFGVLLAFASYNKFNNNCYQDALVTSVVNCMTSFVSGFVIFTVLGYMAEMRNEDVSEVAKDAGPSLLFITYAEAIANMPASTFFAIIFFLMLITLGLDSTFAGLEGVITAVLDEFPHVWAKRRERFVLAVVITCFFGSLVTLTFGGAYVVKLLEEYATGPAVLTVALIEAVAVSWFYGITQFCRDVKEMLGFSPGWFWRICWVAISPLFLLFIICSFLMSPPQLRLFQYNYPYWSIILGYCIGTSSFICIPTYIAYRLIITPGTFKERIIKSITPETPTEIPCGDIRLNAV
The target in data set [3] is Sodium-dependent dopamine transporter (Homo sapiens, UniProt Q01959). The experiment in a line: Inhibition of [3H]dopamine uptake at human DAT expressed in HEK293 cells at 10 uM after 10 mins by scintillation counting.
Sequence of Sodium-dependent dopamine transporter (Q01959 whole entry): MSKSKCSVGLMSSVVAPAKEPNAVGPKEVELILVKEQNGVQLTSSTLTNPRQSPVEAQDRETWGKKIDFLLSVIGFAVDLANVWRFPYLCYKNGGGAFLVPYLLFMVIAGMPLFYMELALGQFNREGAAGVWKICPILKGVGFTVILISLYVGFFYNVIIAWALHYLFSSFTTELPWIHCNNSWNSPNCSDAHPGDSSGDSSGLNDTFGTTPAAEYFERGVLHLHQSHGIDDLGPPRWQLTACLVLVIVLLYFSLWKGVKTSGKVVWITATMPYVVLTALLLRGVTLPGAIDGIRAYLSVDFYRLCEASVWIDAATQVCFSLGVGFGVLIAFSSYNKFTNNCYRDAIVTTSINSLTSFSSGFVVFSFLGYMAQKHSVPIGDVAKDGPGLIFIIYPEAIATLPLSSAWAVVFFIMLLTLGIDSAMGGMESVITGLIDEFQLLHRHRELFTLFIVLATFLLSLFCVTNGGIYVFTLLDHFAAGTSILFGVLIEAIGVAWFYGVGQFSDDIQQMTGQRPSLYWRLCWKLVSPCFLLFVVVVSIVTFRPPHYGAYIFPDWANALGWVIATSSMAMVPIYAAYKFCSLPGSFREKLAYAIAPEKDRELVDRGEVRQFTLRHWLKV
For data set [4], the target named is T2, Sodium-dependent serotonin transporter. The data set can be described thus: Inhibition of [3H]serotonin uptake at human SERT expressed in HEK293 cells at 10 uM after 10 min by scintillation counting.
Target sequence in this assay (P31645 whole entry, looked up): as the sequence (P31645 whole entry) above
Data set [5] has as its target T1, Sodium-dependent noradrenaline transporter. The experiment in a line: Inhibition of [3H]noradrenaline uptake at human NET expressed in HEK293 cells at 10 uM after 10 mins by scintillation counting.
For data set [6], the system named is Mus musculus. The data set can be described thus: Toxicity in mouse assessed as increase in locomotor activity at 50 mg/kg, po up to 5 mins relative to vehicle treated control. In kind it is organism-based. Also noted: dose 50 mg/kg, route oral. Particulars: in vivo. The method in brief:
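Mice were dosed orally at 50 mg/kg and 30 min later placed singly in new 35×35×35 cm plastic cages under dim light with sound attenuation. Activity was logged by a monitoring apparatus at intervals up to 30 min, and the 5 min point was analysed. Mean ± SEM; one-way ANOVA, Scheffe post hoc, versus control.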

Data set [7] concerns Mus musculus. The data set can be described thus: Antidepressant activity in mouse assessed as decrease in immobility at 50 mg/kg, po administered 30 mins prior to testing by tail suspension test relative to vehicle control. In kind it is functional. More on the design: scale not given: the % may be the effect or the level left. The method in brief: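 Oral doses of 10–50 mg/kg (three doses) were given once, 30 min before testing. Mice were hung by adhesive tape 1 cm from the tail tip, 75 cm above the tabletop. Immobility was recorded for 5 min, scored blind, 10–12 mice per group, against vehicle controls. One-way ANOVA with Scheffe post hoc test; p<0.05 significant.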

Each structure is given as a SMILES string.

T1 sequence (P23975 whole entry): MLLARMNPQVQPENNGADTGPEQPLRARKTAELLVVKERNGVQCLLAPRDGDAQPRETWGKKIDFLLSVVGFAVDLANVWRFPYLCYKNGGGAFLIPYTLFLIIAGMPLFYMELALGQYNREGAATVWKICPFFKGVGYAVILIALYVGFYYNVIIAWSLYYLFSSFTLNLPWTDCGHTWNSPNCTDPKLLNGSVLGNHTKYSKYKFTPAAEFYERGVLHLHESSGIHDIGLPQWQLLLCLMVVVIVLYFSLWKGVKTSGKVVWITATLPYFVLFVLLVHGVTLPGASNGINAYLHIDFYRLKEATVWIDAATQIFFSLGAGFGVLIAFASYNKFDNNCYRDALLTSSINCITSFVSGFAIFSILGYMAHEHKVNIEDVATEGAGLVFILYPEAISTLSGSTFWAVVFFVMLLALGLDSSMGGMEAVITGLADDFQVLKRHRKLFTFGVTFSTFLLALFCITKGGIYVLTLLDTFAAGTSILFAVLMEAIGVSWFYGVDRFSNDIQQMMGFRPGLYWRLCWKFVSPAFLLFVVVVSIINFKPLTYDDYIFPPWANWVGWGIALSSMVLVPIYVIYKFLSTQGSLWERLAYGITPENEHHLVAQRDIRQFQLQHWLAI

The term IC50 denotes the concentration needed to halve the response being measured. Broadly, the inhibition is the percentage by which the read-out fell short of the control. Consider `C[C@@H]([C@@H](O)c1ccc(Cl)c(Cl)c1)N1CC=C(Cc2ccccc2)CC1` (racemic), for which the IC50 came out at 531 nM in data set [1] and 367 nM in data set [2]. Besides, the inhibition in data set [3] stood at 64%.
As to `OC(CCN1CC=C(Cc2ccccc2)CC1)c1ccc(F)cc1F` (racemic), the inhibition came out at 66% in data set [4], 78% in data set [5] and 66% in data set [3].
Regarding `C[C@H]([C@@H](O)c1csc2ccccc12)N1CC=C(Cc2ccccc2)CC1` (racemic), the inhibition in data set [4] stood at 55%; in data set [5], 78%; in data set [3], 75%.
The like results for `COc1ccc2cc([C@H](O)[C@@H](C)N3CCC(O)(Cc4ccccc4)CC3)ccc2c1Cl` (racemic) were, in that order, 80%, 63% and 51%.
Take `COc1ccc(C(O)CCN2CC=C(Cc3ccccc3)CC2)cc1` (racemic): it took 768 nM to reach half-maximal inhibition in data set [2] (IC50). Further, the inhibition in data set [5] stood at 62%; in data set [3] it was 57%.
As to `COc1ccc2cc(C(O)CCN3CCC(O)(Cc4ccccc4)CC3)ccc2c1Cl` (racemic), the figures for the IC50 in data set [1] and in data set [2] were 800 nM and 427 nM, respectively. For the same compound, the inhibition in data set [3] is 73%.
Take `COc1ccc(C(CN(C)C)C2(O)CCCCC2)cc1` (configuration not stated) [VENLAFAXINE]: the Activity result in data set [6] was “Non-toxic”; in data set [7] it was 63%.
For the compound `Cc1ccc(C(O)CCN2CC=C(Cc3ccccc3)CC2)cc1` (racemic), the inhibition in data set [4] was determined as 62%; in data set [5], 83%; in data set [3], 30%.
As for `O=[N+]([O-])c1ccc(C(O)CCN2CC=C(Cc3ccccc3)CC2)cc1` (racemic), the inhibition in data set [4] stood at 65%; in data set [5] it was 74%; in data set [3], 55%.
For the compound `C[C@@H]([C@@H](O)c1csc2ccccc12)N1CC=C(Cc2ccccc2)CC1` (racemic), the inhibition in data set [4] worked out at 33%; in data set [5], 34%; in data set [3], 77%.
The like results for `C[C@H]([C@@H](O)c1cccc(F)c1)N1CC=C(Cc2ccccc2)CC1` (racemic) were, in that order, 61%, 83% and 35%.
Take `OC(CCN1CC=C(Cc2ccccc2)CC1)c1cccs1` (racemic): the inhibition was found to be 78% in data set [4], 82% in data set [5] and 52% in data set [3].
As to `COc1ccc([C@H](O)[C@H](C)N2CC=C(Cc3ccccc3)CC2)cc1` (racemic), the inhibition in data set [4] was found to be 80%; in data set [5], 55%; in data set [3], 68%.
For the compound `OC(CCN1CC=C(Cc2ccccc2)CC1)c1ccc2c(c1)CCO2` (racemic), the inhibition is 74% in data set [4], 88% in data set [5] and 49% in data set [3].
For the compound `C[C@@H]([C@@H](O)c1cccc(F)c1)N1CC=C(Cc2ccccc2)CC1` (racemic), the figures for the inhibition in data set [4], in data set [5] and in data set [3] were 63%, 57% and 70%, respectively.
In the case of `C[C@H]([C@@H](O)c1ccc(Cl)c(Cl)c1)N1CC=C(Cc2ccccc2)CC1` (racemic), the figures for the inhibition in data set [4], in data set [5] and in data set [3] were 38%, 36% and 56%, respectively.
`COc1ccc2cc([C@H](O)[C@H](C)N3CCC(O)(Cc4ccccc4)CC3)ccc2c1Cl` (racemic) came in with an IC50 in data set [2] of 357 nM. Also, the inhibition is 55% in data set [5] and 22% in data set [3].
As for `COc1ccc(C(O)CCN2CC=C(Cc3ccccc3)CC2)cc1OC` (racemic), the inhibition amounted to 74% in data set [4], 63% in data set [5] and 61% in data set [3].
The like results for `COc1ccc([C@H](O)[C@@H](C)N2CC=C(Cc3ccccc3)CC2)cc1` (racemic) were, in that order, 59%, 62% and 70%.
The like results for `OC(CCN1CCC(O)(Cc2ccccc2)CC1)c1csc2ccccc12` (racemic) were, in that order, 27%, 61% and 64%.
The like results for `OC(CCN1CC=C(Cc2ccccc2)CC1)c1ccc(Cl)cc1` (racemic) were, in that order, 56%, 50% and 61%.
